{
  "source": "ChEMBL document CHEMBL4371044",
  "about": "“Celastrol Promotes Weight Loss in Diet-Induced Obesity by Inhibiting the Protein Tyrosine Phosphatases PTP1B and TCPTP in the Hypothalamus” (J Med Chem, 2018)",
  "key": {"[1]": {"target": "Tyrosine-protein phosphatase non-receptor type 6 (Homo sapiens, UniProt P29350)", "sequence (P29350 whole entry, the tested form may be a part)": "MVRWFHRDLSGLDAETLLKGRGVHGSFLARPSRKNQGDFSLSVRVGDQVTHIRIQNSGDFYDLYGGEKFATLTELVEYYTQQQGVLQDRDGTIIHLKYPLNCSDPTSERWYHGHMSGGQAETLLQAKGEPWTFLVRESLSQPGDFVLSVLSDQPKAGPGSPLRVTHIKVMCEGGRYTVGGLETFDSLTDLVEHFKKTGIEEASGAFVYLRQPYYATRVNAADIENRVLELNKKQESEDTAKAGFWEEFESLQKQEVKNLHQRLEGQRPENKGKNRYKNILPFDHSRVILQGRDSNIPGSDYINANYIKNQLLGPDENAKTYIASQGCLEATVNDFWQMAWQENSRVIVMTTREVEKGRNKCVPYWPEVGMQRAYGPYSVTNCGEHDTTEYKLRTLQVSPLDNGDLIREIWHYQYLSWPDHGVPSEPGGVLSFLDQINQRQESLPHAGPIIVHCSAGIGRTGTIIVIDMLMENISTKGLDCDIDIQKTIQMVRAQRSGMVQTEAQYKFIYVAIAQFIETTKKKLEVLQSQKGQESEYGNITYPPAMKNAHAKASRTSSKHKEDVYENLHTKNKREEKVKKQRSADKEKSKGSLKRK", "assay": "Inhibition of human SHP1 (245 to 521 residues) expressed in Escherichia coli strain BL21(DE3) using DiFMUP as substrate preincubated for 10 mins followed by substrate addition and measured after 10 mins by fluorescence assay", "method_in_brief": "(§1)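 Selectivity panel on enzymes expressed in E. coli BL21(DE3), purified by nickel affinity then size exclusion. DiFMUP fluorescence assay run as for PTP1B/TCPTP, with per-enzyme conditions in a supplementary table; nonlinear regression for IC50; three independent experiments.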"}, "[2]": {"target": "Phosphatidylinositol 3,4,5-trisphosphate 3-phosphatase and dual-specificity protein phosphatase PTEN (Homo sapiens, UniProt P60484)", "sequence (P60484 whole entry, the tested form may be a part)": "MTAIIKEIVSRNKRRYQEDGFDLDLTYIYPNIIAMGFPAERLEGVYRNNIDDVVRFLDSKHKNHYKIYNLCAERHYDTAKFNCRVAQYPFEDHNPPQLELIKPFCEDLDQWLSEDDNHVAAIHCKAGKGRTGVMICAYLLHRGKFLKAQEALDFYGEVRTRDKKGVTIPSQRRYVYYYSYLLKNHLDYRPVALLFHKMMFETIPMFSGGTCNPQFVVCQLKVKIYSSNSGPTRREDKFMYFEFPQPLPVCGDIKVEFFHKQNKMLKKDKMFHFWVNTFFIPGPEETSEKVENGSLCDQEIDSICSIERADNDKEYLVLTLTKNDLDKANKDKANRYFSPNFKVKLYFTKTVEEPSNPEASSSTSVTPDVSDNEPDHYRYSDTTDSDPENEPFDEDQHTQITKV", "assay": "Inhibition of human PTEN (1 to 403 residues) expressed in Escherichia coli strain BL21(DE3) using DiFMUP as substrate preincubated for 10 mins followed by substrate addition and measured after 10 mins by fluorescence assay"}, "[3]": {"assay": "Inhibition of mouse LMPTP-B (1 to 158 residues) expressed in Escherichia coli strain BL21(DE3) using DiFMUP as substrate preincubated for 10 mins followed by substrate addition and measured after 10 mins by fluorescence assay", "method_in_brief": "as §1"}, "Mus musculus": {"system": "Mus musculus", "assay": "Antiobesity activity in high fat diet-induced obese Ptpn1fl/fl null C57BL/6 mouse treated with rAAV-CMV-Cre-GFP for deletion of PTP1B and TCPTP assessed as reduction in body weight at 100 ug/kg, ip for 10 consecutive days", "type": "functional, organism-based"}, "[4]": {"target": "T1, Tyrosine-protein phosphatase non-receptor type 1 (Homo sapiens) (UniProt P18031)", "T1 sequence (whole entry)": "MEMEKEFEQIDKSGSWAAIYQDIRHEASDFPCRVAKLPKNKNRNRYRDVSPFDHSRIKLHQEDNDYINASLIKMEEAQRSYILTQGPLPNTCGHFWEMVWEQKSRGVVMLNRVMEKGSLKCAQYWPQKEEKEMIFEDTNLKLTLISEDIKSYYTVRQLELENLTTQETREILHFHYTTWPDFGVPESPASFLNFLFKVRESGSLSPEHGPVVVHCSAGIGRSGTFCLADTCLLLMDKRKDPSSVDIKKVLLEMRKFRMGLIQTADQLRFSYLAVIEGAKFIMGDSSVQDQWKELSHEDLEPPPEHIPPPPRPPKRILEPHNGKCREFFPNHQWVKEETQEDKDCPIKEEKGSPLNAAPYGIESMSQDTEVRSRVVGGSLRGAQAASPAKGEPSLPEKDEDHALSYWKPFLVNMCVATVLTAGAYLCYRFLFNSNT", "assay": "Inhibition of human N-terminal His6-tagged PTP1B catalytic domain (1 to 298 residues) expressed in Escherichia coli strain Rosetta2 (DE3) up to 500 uM using pNPP as substrate preincubated for 10 mins followed by substrate addition and measured after 10 mins by […]"}, "[5]": {"target": "T2, Tyrosine-protein phosphatase non-receptor type 1 (Homo sapiens, UniProt P18031)", "T2 sequence (P18031 whole entry)": "T1 sequence (whole entry)", "assay": "Binding affinity to human N-terminal His6-tagged PTP1B catalytic domain (1 to 298 residues) expressed in Escherichia coli strain Rosetta2 (DE3) assessed as dissociation rate constant […]"}, "[6]": {"target": "T1, Tyrosine-protein phosphatase non-receptor type 1 (Homo sapiens)", "assay": "Binding affinity to human N-terminal His6-tagged PTP1B catalytic domain (1 to 298 residues) expressed in Escherichia coli strain Rosetta2 (DE3) by NMR spectroscopy", "method_in_brief": "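100 μM 2H(~70%)/15N-labelled PTP1B1−298 in 100 mM d11-Tris pH 7.5, 75 mM NaCl, 10% D2O at 20 °C. Compound added to 250 μM (0.5% DMSO-d6); 1H,15N TROSY at 800 MHz against DMSO-only reference; amide chemical shift perturbations computed.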"}, "[7]": {"target": "T3, Receptor-type tyrosine-protein phosphatase eta (Homo sapiens, UniProt Q12913)", "T3 sequence (Q12913 whole entry)": "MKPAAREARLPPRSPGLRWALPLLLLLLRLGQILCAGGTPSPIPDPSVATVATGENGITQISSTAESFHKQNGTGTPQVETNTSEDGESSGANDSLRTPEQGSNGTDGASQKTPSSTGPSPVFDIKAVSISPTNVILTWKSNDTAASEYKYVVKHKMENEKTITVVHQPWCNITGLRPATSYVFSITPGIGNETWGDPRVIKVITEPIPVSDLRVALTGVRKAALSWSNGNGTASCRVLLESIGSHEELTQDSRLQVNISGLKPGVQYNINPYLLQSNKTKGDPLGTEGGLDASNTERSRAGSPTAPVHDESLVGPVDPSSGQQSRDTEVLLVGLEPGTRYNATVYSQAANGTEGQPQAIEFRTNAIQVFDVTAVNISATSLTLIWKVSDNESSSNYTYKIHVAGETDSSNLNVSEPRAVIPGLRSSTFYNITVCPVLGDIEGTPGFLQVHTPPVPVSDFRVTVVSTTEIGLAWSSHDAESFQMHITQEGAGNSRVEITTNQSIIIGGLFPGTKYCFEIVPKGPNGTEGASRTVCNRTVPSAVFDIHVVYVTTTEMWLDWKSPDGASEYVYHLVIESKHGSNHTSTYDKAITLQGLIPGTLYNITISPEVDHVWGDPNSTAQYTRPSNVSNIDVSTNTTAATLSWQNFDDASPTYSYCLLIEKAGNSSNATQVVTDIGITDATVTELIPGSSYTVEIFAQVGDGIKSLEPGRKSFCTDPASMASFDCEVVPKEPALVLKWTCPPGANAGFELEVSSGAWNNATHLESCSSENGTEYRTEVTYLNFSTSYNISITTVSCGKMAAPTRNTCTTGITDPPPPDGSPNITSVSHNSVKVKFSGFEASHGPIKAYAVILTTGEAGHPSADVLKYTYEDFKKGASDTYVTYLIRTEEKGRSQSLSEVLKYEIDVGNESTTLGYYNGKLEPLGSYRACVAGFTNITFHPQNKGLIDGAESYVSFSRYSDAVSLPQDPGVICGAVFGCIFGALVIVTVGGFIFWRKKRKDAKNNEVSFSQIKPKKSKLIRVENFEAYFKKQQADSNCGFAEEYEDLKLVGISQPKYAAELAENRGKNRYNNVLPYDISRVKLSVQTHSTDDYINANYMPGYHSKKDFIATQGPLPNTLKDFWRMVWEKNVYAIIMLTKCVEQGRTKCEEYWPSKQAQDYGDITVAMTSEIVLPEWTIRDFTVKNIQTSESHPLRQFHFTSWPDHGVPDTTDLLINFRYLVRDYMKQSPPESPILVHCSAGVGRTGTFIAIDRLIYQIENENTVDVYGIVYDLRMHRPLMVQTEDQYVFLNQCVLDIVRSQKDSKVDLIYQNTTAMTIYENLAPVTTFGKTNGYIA", "assay": "Inhibition of human PTPRJ (1019 to 1311 residues) expressed in Escherichia coli strain BL21(DE3) using DiFMUP as substrate preincubated for 10 mins followed by substrate addition and measured after 10 mins by fluorescence assay", "method_in_brief": "as §1"}},
  "note": "Active and inactive are the calls of the source. No cut-off for these calls is given here.",
  "data": [
    {"smiles": "CC1=C(O)C(=O)C=C2C1=CC=C1[C@@]2(C)CC[C@@]2(C)[C@@H]3C[C@](C)(C(=O)O)CC[C@]3(C)CC[C@]12C", "note": "[CELASTROL]", "values": [
      {"measurement": "IC50", "setting": "[1]", "value": 3.1, "unit": "µM"},
      {"measurement": "IC50", "setting": "[2]", "value": 13.3, "unit": "µM"},
      {"measurement": "IC50", "setting": "[3]", "value": "> 500", "unit": "µM"},
      {"measurement": "Activity", "setting": "Mus musculus", "value": "inactive"},
      {"measurement": "inhibition", "setting": "[4]", "value": "Active"},
      {"measurement": "koff", "setting": "[5]", "value": 3.62, "unit": "×10⁻⁴ /s"},
      {"measurement": "Activity", "setting": "[6]", "value": "Active"},
      {"measurement": "IC50", "setting": "[7]", "value": 111, "unit": "µM"}
    ]}
  ]
}
